Results taken from ChEMBL document CHEMBL3779798, “Novel seleno- and thio-urea derivatives with potent in vitro activities against several cancer cell lines” (Eur J Med Chem, 2016).
The source made the active and inactive calls. The calls are words filed in the database; no cut-off is given here.

Legend:
[1] = Anticancer activity against human 1205 Lu cells assessed as inhibition of cell growth after 48 hrs by MTT assay; format: functional, cell-based
Method in brief: (§1)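 MTT assay at 3,000 cells/well. Cells treated with DMSO or seven concentrations from 0.5 to 50 µM for 24, 48 or 72 h. MTT added 3 h before the end point; formazan dissolved in DMSO and read at 570 and 630 nm. IC50 is the concentration giving 50% growth inhibition. Media: PANC-1, BxPC3 and 1205Lu in DMEM; DU145 and A549 in RPMI 1640; HT29, HCT116 and RKO in McCoy's 5A, all with 10% FBS and pen/strep, at 37 °C and 5% CO2.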

[2] = test system: HCT-116; experiment: Decrease in number of viable cells in human HCT116 cells at 5 uM after 24 hrs by calcein-AM and ethidium homodimer-1 staining based flow cytometry analysis (reference value: 94.9%); format: functional
[3] = Anticancer activity against human DU145 cells assessed as inhibition of cell growth after 24 hrs by MTT assay; format: functional, cell-based; details: DU-145, 24 h; method in brief: as §1
[4] = test system: HT-29; experiment: Potency index, ratio IC50 of 5-FU to IC50 of compound for anticancer activity against human HT-29 cells; format: functional
Method in brief: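 Colon lines (McCoy's 5A, 10% FBS, penicillin/streptomycin, 37 °C, 5% CO2) seeded at 3,000 cells/well and exposed 24, 48 or 72 h to DMSO or seven concentrations across 0.5–50 µM. MTT added 3 h before end; formazan dissolved in DMSO, absorbance read at 570 and 630 nm. IC50 (50% growth inhibition) from curve fitting; index is the 5-FU IC50 divided by the compound IC50.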

[5] = Anticancer activity against human BxPC3 cells assessed as inhibition of cell growth after 48 hrs by MTT assay; format: functional, cell-based; details: BXPC-3, 48 h; method in brief: as §1
[6] = test system: HCT-116; experiment: Induction of apoptosis in human HCT116 cells assessed as viable cells at 5 uM after 24 hrs by annexin-V staining based flow cytometry analysis (reference value: 90.38%); format: functional; details: HCT-116, 24 h, read-out: Activity
[7] = Anticancer activity against human DU145 cells assessed as inhibition of cell growth after 48 hrs by MTT assay; format: functional, cell-based; details: DU-145, 48 h; method in brief: as §1
[8] = Induction of cell death in human HCT116 cells at 5 uM after 24 hrs by calcein-AM and ethidium homodimer-1 staining based flow cytometry analysis (reference value: 1.1%); format: functional, HCT-116
[9] = test system: A549; experiment: Anticancer activity against human A549 cells assessed as inhibition of cell growth after 72 hrs by MTT assay; format: functional, cell-based; details: A549, 72 h; method in brief: as §1
[10] = test system: HCT-116; experiment: Decrease in number of viable cells in human HCT116 cells at 1 uM after 24 hrs by calcein-AM and ethidium homodimer-1 staining based flow cytometry analysis (reference value: 94.9%); format: functional
[11] = test system: HCT-116; experiment: Induction of apoptosis in human HCT116 cells assessed as viable cells at 1 uM after 24 hrs by caspase3/7 reagent based flow cytometry (reference value: 88.4%); format: functional; details: HCT-116, 24 h, read-out: Activity
[12] = test system: HCT-116; experiment: Induction of apoptosis in human HCT116 cells assessed as necrotic cells at 2.5 uM after 24 hrs by caspase3/7 reagent based flow cytometry (reference value: 4.14%); format: functional
[13] = Anticancer activity against human BxPC3 cells assessed as inhibition of cell growth after 72 hrs by MTT assay; format: functional, cell-based; details: BXPC-3, 72 h; method in brief: as §1
[14] = test system: HCT-116; experiment: Induction of apoptosis in human HCT116 cells assessed as early apoptotic cells at 1 uM after 24 hrs by caspase3/7 reagent based flow cytometry (reference value: 5.18%); format: functional
[15] = test system: HCT-116; experiment: Induction of apoptosis in human HCT116 cells assessed as early apoptotic cells at 1 uM after 24 hrs by annexin-V staining based flow cytometry analysis (reference value: 7.84%); format: functional
[16] = test system: HCT-116; experiment: Induction of apoptosis in human HCT116 cells assessed as early apoptotic cells at 2.5 uM after 24 hrs by annexin-V staining based flow cytometry analysis (reference value: 7.84%); format: functional
[17] = Anticancer activity against human DU145 cells assessed as inhibition of cell growth after 72 hrs by MTT assay; format: functional, cell-based; details: DU-145, 72 h; method in brief: as §1
[18] = test system: HCT-116; experiment: Induction of apoptosis in human HCT116 cells assessed as late apoptotic cells at 2.5 uM after 24 hrs by caspase3/7 reagent based flow cytometry (reference value: 2.28%); format: functional
[19] = test system: HCT-116; experiment: Induction of apoptosis in human HCT116 cells assessed as late apoptotic cells at 1 uM after 24 hrs by annexin-V staining based flow cytometry analysis (reference value: 1.06%); format: functional
[20] = test system: HCT-116; experiment: Decrease in number of viable cells in human HCT116 cells at 2.5 uM after 24 hrs by calcein-AM and ethidium homodimer-1 staining based flow cytometry analysis (reference value: 94.9%); format: functional
[21] = Anticancer activity against human PANC1 cells assessed as inhibition of cell growth after 72 hrs by MTT assay; format: functional, cell-based; details: PANC-1, 72 h; method in brief: as §1
[22] = Induction of cell death in human HCT116 cells at 1 uM after 24 hrs by calcein-AM and ethidium homodimer-1 staining based flow cytometry analysis (reference value: 1.1%); format: functional, HCT-116
[23] = test system: HCT-116; experiment: Decrease in whole PARP level in human HCT116 cells at 0.5 to 5 uM after 24 hrs by western blot analysis; format: functional, cell-based
Method in brief: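 HCT116 cells (6 × 10^5/well) treated for 24 h. Whole-cell lysates made in RIPA buffer with phosphatase and protease inhibitors and PMSF, cleared at 15,000 g, resolved by SDS-PAGE and transferred to PVDF. Blots probed overnight in the cold with primary antibodies, then peroxidase-linked secondaries, and detected by ECL; β-actin antibody used.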

[24] = test system: HCT-116; experiment: Induction of apoptosis in human HCT116 cells assessed as early apoptotic cells after 24 hrs by annexin-V staining based flow cytometry analysis; format: functional, cell-based
[25] = Anticancer activity against human BxPC3 cells assessed as inhibition of cell growth after 24 hrs by MTT assay; format: functional, cell-based; details: BXPC-3, 24 h; method in brief: as §1
[26] = test system: RKO; experiment: Anticancer activity against human RKO cells assessed as inhibition of cell growth after 24 hrs by MTT assay; format: functional, cell-based; method in brief: as §1
[27] = Anticancer activity against human HCT116 cells assessed as inhibition of cell growth after 48 hrs by MTT assay; format: functional, cell-based; details: HCT-116, 48 h; method in brief: as §1
[28] = test system: HCT-116; experiment: Induction of apoptosis in human HCT116 cells assessed as early apoptotic cells at 5 uM after 24 hrs by caspase3/7 reagent based flow cytometry (reference value: 5.18%); format: functional
[29] = test system: HCT-116; experiment: Induction of apoptosis in human HCT116 cells assessed as necrotic cells at 2.5 uM after 24 hrs by annexin-V staining based flow cytometry analysis (reference value: 0.72%); format: functional
[30] = Anticancer activity against human 1205 Lu cells assessed as inhibition of cell growth after 72 hrs by MTT assay; format: functional, cell-based; method in brief: as §1
[31] = Induction of cell death in human HCT116 cells at 2.5 uM after 24 hrs by calcein-AM and ethidium homodimer-1 staining based flow cytometry analysis (reference value: 1.1%); format: functional, HCT-116
[32] = test system: A549; experiment: Anticancer activity against human A549 cells assessed as inhibition of cell growth after 48 hrs by MTT assay; format: functional, cell-based; details: A549, 48 h; method in brief: as §1
[33] = test system: HCT-116; experiment: Induction of apoptosis in human HCT116 cells assessed as necrotic cells at 5 uM after 24 hrs by caspase3/7 reagent based flow cytometry (reference value: 4.14%); format: functional

Question: What does the source list for `Br.Br.N=C(N)[Se]Cc1nc2ccccc2nc1C[Se]C(=N)N`?
Answer: IC50 [1]: 2800 nM; Activity [2]: 73.4%; IC50 [3]: 2300 nM; Ratio IC50 [4]: >50; IC50 [5]: 2900 nM; viability at 5 µM [6]: 24.6%; IC50 [7]: 2800 nM; Activity [8]: 19.3%; IC50 [9]: 1000 nM; Activity [10]: 96.9%; viability at 1 µM [11]: 87%; Activity [12]: 2.78%; IC50 [13]: 2200 nM; Activity [14]: 7.18%; Activity [15]: 19.44%; Activity [16]: 21.6%; IC50 [17]: 1000 nM; Activity [18]: 5.72%; Activity [19]: 2.28%; Activity [20]: 92.2%; IC50 [21]: 2000 nM; Activity [22]: 0.7%; Activity [23]: Active; Activity [24]: Dose-dependent effect; IC50 [25]: 3600 nM; IC50 [26]: 3800 nM; IC50 [27]: 700 nM; Activity [28]: 27.66%; Activity [29]: 0.58%; IC50 [30]: 2200 nM; Activity [31]: 5.1%; IC50 [32]: 2000 nM; Activity [33]: 5.96%
